# A selection: hits, their analogues and other compounds. The true share with any hit is near 5.9%.
# T cruzi growth-1 = T. cruzi intracellular proliferation inhibitors, primary screen, cell-based, beta-gal Tulahuen parasites, NIH3T3 host, luminescence. 5.9% of 77,000 active. AID 624255, 2012. T. cruzi beta-gal in NIH3T3, GalScreen luminescence, 90 h. inhibition, % at 8.34 µM;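 active = mean inhibition above about 93%, with at least 55% of replicates each passing it, limit read from the data, passing the limit was not always enough; inconclusive = only one of those two conditions holds; inactive = neither condition holds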
# GASC1 inh = inhibitors of GASC-1 (KDM4C) histone demethylase, primary screen, biochemical, single concentration HTS | 0.15% of 96,000 active | AID 720574, 2013 | GST-KDM4C 2-372, H3K9me3 peptide, LANCE TR-FRET | inhibition, % at 12.5 µM;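 active = mean replicate inhibition above about 25%, with at least 55% of replicates also reaching it, limit read from the data, passing the limit was not always enough; inconclusive = only one of those two conditions met; inactive = neither condition met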
# Target sequence (Q9H3R0 2-372 limits assumed): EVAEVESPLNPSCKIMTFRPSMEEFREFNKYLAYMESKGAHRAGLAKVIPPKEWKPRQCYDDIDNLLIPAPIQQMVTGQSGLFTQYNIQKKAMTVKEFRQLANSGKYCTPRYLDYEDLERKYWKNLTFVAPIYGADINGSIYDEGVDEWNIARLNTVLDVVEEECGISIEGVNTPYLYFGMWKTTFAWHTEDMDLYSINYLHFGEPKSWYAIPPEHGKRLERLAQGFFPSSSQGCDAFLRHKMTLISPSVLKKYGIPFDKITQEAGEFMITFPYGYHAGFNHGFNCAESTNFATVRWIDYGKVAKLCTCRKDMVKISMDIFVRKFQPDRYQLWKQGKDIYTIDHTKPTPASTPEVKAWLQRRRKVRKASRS
#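 System: N-terminal GST-fused human GASC-1 (KDM4C) fragment, residues 2-372; amount: enzyme final amount 10 nM; incubation: reaction 30 min RT, detection step 1 h RT; medium: HEPES buffer, pH 7.5, plus ascorbate; technique: LANCE TR-FRET, Eu antibody, ULight-streptavidin, EDTA, ex 340 nm, em 618/671 nm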
# Pf Dd2 growth = P. falciparum Dd2 growth inhibitors, primary screen, SYBR Green fluorescence, single dose replicates | 72 h; hits give low values | activity change, % at 10 µM | 2.3% of 94,000 active | AID 1159554, 2015; in the data active = activity change below about -80%; inconclusive = no clear call, values can overlap the other calls
# IDH1 mut inh = inhibitors of IDH1 R132H reductase, primary screen, biochemical, plate reader, single point. Isocitrate dehydrogenase [NADP] cytoplasmic (Homo sapiens), O75874. diaphorase/resazurin fluorescence, 60 min. inhibition, % at 10 µM. 0.18% of 70,000 active. AID 624101, 2012; in the data active = inhibition above about 34%; inconclusive = no clear call, values can overlap the other calls; inactive = below about 11%;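 also: 0% = DMSO and 100% = no enzyme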
# T cruzi growth-2 = T. cruzi intracellular proliferation inhibitors, confirmation, cell-based, NIH3T3 host, beta-gal parasite, luminescence, cherry-pick; shares compounds with T cruzi growth-1; T. cruzi beta-gal in NIH3T3, GalScreen luminescence, 90 h; inhibition, % at 8.35 µM; 72% of 5,600 active; AID 651739, 2012;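 active = mean replicate inhibition above about 95% and at least 55% of replicates individually reaching it, limit read from the data; inconclusive = only one of the two criteria is met; inactive = neither criterion is met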
# T cruzi growth-3 = inhibitors of intracellular T. cruzi replication, confirmation, NIH3T3 host cells, beta-gal parasites, cherry-pick, set 2; inhibition, % at 2.09 µM; shares compounds with T cruzi growth-1; T. cruzi beta-gal in NIH3T3, GalScreen luminescence, 90 h; 21% of 5,600 active;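 active = mean inhibition above about 95%, with at least 55% of replicates also reaching it, limit read from the data; inconclusive = meets just one of the two conditions; inactive = meets neither condition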;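 also: plate controls were neutral control median for no effect and positive control median for full effect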
# NIH3T3 tox = cytotoxicity in mouse NIH/3T3 fibroblasts, confirmation, cytotoxicity control for T. cruzi proliferation inhibitor project, cell-based, cherry-pick, single point | shares compounds with T cruzi growth-1 | NIH/3T3 viability, CellTiter-Glo ATP luminescence, 90 h | cytotoxicity (signal decrease), % at 8.35 µM | 14% of 5,600 active;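 active = mean signal decrease across replicates above about 35% based on untreated-well scatter, with enough replicates individually passing, limit read from the data; inconclusive = no rule stated though some were filed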;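 also: 0% = median of neutral control wells and 100% = median of positive control wells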
# 3T3 cytotox 2 = NIH/3T3 fibroblast cytotoxicity, confirmation, cytotoxicity control, cell-based, cherry-pick, single point, set 2. AID 651744, 2012. inhibition, % at 24.9 µM. 56% of 5,600 active. NIH/3T3 viability, CellTiter-Glo ATP luminescence, 90 h. shares compounds with T cruzi growth-1;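 active = mean loss of cell viability signal at or above a set limit, and enough replicates individually reaching it; inconclusive = meets only the mean limit or only the replicate share; inactive = meets neither condition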;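 also: 0% = median of neutral control wells and 100% = median of positive control wells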
# An asterisk follows results filed as active; ? = inconclusive; / = no result given.
SMILES,T cruzi growth-1,GASC1 inh,Pf Dd2 growth,IDH1 mut inh,T cruzi growth-2,T cruzi growth-3,NIH3T3 tox,3T3 cytotox 2
N#C[C@H]1[C@@H](c2ccc(-c3cccc(F)c3)cc2)[C@@H](CO)N1c1nc(-c2ccccc2)cs1,94,2,25,/,/,/,/,/
C[C@H](CO)N1C[C@H](C)[C@@H](CN(C)C)Oc2cc(C#Cc3ccccn3)ccc2S1(=O)=O,/,-1,24,-1,/,/,/,/
C[C@@H]1CN([C@H](C)CO)C(=O)c2cc(NS(=O)(=O)c3ccc(Cl)cc3)ccc2O[C@@H](C)CCCCO[C@@H]1CN(C)S(=O)(=O)c1ccc(F)cc1,105*,7,-66,/,104*,109*,-40,10
O=C(c1cccc(F)c1)N1CCCCN2[C@H](CO)[C@H](c3ccc(-c4ccncc4)cc3)[C@@H]2C1,110*,0,-41,/,113*,82,-12,0
C[C@H](CO)N1C[C@H](C)[C@H](CN(C)Cc2ccc(C(F)(F)F)cc2)Oc2ccc(NC(=O)Cc3cn(C)c4ccccc34)cc2C1=O,101,-1,-26,-2,/,/,/,/
O=C(c1ccccc1F)N1CC[C@@H]2[C@@H](CO)Nc3ccc(C#Cc4ccccc4)cc3[C@@H]21,?,-5,-35,/,109*,86,9,104*
N#Cc1cccc(-c2ccc3c(c2)[C@@H]2[C@@H](CCN2Cc2cncnc2)[C@H](CO)N3)c1,112*,0,-78,/,115*,81,6,40*
CCCC#Cc1ccc2c(c1)O[C@@H](CN(C)Cc1ccc3c(c1)OCO3)[C@@H](C)CN([C@H](C)CO)S2(=O)=O,109*,3,/,0,92,105*,13,103*
CCCC#Cc1ccc2c(c1)O[C@@H](CN(C)Cc1ccccn1)[C@H](C)CN([C@@H](C)CO)S2(=O)=O,107*,14,/,0,96*,90,64*,93*
COc1ccc(-c2ccc3c(c2)[C@@H]2[C@@H](CCN2C(=O)c2ccc4c(c2)OCO4)[C@@H](CO)N3C)cc1,100*,-2,-56,/,105*,100*,22,19
O=C(O)[C@@H]1[C@@H](CO)[C@@H]2Cn3c(ccc(/C=C/c4ccccc4)c3=O)[C@@H]2N1Cc1ccc2c(c1)OCO2,102*,2,/,/,50,0,17,101*
C[C@@H]1CCCCO[C@H](CN(C)S(=O)(=O)c2ccccc2)[C@@H](C)CN([C@@H](C)CO)C(=O)c2cc(NC(=O)Nc3ccc(F)cc3)ccc2O1,106*,-1,-75,/,108*,75,5,36*
O=S(=O)(CCc1nnc(-c2ccccc2)o1)c1ccc(Cl)cc1,/,/,/,0,/,/,/,/
CC(=O)O[C@H]1[C@H](Oc2cc(O)cc(O)c2C(=O)c2cc(O)cc(O)c2)O[C@H](CO)[C@@H](OC(=O)c2ccccc2)[C@@H]1O,/,/,/,-1,/,/,/,/
O=C(C1CCC1)N1CCCCN2[C@H](CO)[C@H](c3ccc(C#CC4CCCC4)cc3)[C@H]2C1,101*,/,-52,/,104*,95,22,103*
O=C(C[C@@H]1CC[C@@H]2[C@H](COC[C@H](O)CN2C(=O)c2ccncc2)O1)NC1CCC1,108*,-2,-16,/,-16,-86,2,-15
CCCC#Cc1ccc([C@H]2[C@@H](C#N)N(C(=O)C3CCC3)[C@@H]2CO)cc1,99*,-1,-33,/,102*,100*,-25,-7
C[C@H]1CN([C@@H](C)CO)C(=O)c2cc(NC(=O)Nc3ccc(C(F)(F)F)cc3)ccc2O[C@H]1CN(C)Cc1ccc(-c2ccccc2)cc1,118*,0,8,0,106*,?,29,104*
O=C(CCCCCCC(=O)Nc1ccccc1O)N/N=C/c1ccc(-c2cccc(Cl)c2)o1,/,/,/,0,/,/,/,/
C[C@@H]1CN([C@H](C)CO)C(=O)c2cc(/C=C/c3ccccc3)cnc2O[C@@H]1CN(C)C(=O)Nc1ccccc1F,85,-1,-34,-5,/,/,/,/
O=S(=O)(NC1c2cccc3cccc(c23)C1Sc1nnnn1-c1ccccc1)c1ccccc1 (stereo not drawn),/,/,/,0,/,/,/,/
COCCOC(=O)N1C(=O)[C@@]2(c3cc(C#CCC(C(=O)OC)C(=O)OC)ccc31)[C@H](C(=O)N1CCN(c3ncccn3)CC1)[C@H]1C(=O)O[C@H](c3ccccc3)[C@H](c3ccccc3)N1[C@@H]2c1ccccc1OCCO,/,/,/,0,/,/,/,/
C=C1CCC2[C@](C)(CCC[C@]2(C)C(=O)O)[C@H]1CC/C(C)=C/C(=O)O (stereo partly drawn),/,/,/,0,/,/,/,/
O=C(CCN1C(=O)c2ccccc2S1(=O)=O)Nc1ccc(Oc2ccccc2)cc1,/,/,/,1,/,/,/,/
COc1cccc(NC(=O)N(C)C[C@H]2Oc3cc(C#Cc4ccc(F)cc4)ccc3S(=O)(=O)N([C@H](C)CO)C[C@H]2C)c1,81,-3,-71,-2,/,/,/,/
SMILES,T cruzi growth-1,GASC1 inh,Pf Dd2 growth,IDH1 mut inh,T cruzi growth-2,T cruzi growth-3,NIH3T3 tox,3T3 cytotox 2
O=C(c1ccccc1F)N1CC[C@H]2[C@H](CO)Nc3ccc(C#Cc4ccccc4)cc3[C@H]21,108*,-1,-39,/,111*,81,20,?
Cc1ccccc1S(=O)(=O)N1CC[C@@H]2[C@H]1c1cc(-c3ccc(C#N)cc3)ccc1N[C@@H]2CO,101*,2,9,/,104*,45,16,42*
N#Cc1ccc(-c2ccc3c(c2)[C@@H]2[C@@H](CCN2S(=O)(=O)c2ccccc2F)[C@@H](CO)N3)cc1,32,-1,12,/,/,/,/,/
COc1ccccc1NC(=O)N1CCCCN2[C@H](CO)[C@@H](c3ccc(C#Cc4ccccc4)cc3)[C@H]2C1,112*,-2,-73,/,102*,102*,119*,105*
CCn1c(O)c(/C=C2/C=CC=N2)c(=O)[nH]c1=S,/,/,/,0,/,/,/,/
COc1ccc(NC(=O)N2CCCCN3[C@H](CO)[C@@H](c4ccc(C#Cc5ccccn5)cc4)[C@@H]3C2)cc1,?,-2,-19,/,111*,92,-3,14
CC(C)CC#Cc1ccc2c(c1)O[C@H](CN(C)C(=O)C1CCC1)[C@@H](C)CN([C@H](C)CO)S2(=O)=O,93,-1,-46,/,/,/,/,/
CCn1c(SCC(=O)Nc2cccc(C(C)=O)c2)nnc1-c1ccncc1,/,/,/,0,/,/,/,/
N#C[C@@H]1[C@@H](c2ccc(C#CCC3CCCC3)cc2)[C@H](CO)N1C(=O)c1ccccn1,97*,0,-24,/,?,112*,-1,107*
